Published values collected from several papers.
Compare with care: the assays were run in different laboratories.
Target: Serine/threonine-protein kinase 32A (STK32A, Homo sapiens, UniProt Q8WU08)

FC(F)(F)Oc1cccc(-c2cnc3ccc(-c4ccncc4)nn23)c1 — remaining binding (binding; competition with immobilised ligand; 5 µM): 75%
O=C(c1ccc(Nc2ncc(Cl)c(-c3cc4ccccc4s3)n2)cc1)N1CCC(N2CCCC2)CC1 — remaining binding (binding; competition with immobilised ligand; 1 µM): 68%
F[C@@H]1CCN(c2nccc(-c3cnn4ncccc34)n2)C1 — remaining binding (binding; 1 µM): 100%
Nc1ncc2c(n1)-c1c([nH]c3ccc(C#CC4CC4)cc13)CCCC2 — remaining binding (binding; competition with immobilised ligand; 1 µM): 80%
CC(=O)Nc1c(C(C)=O)c(=O)n(C)c2nc(-c3ccc(Cl)cc3Cl)c(-c3ccc(Cl)cc3)cc12 — remaining binding (cell-free assay; competition with immobilised ligand; 1 µM): 82%
O=C(Nc1c[nH]nc1C(=O)NC1CCNCC1)c1cc(F)cc(F)c1 — remaining binding (binding; competition with immobilised ligand; 1 µM): 95%
CNC(=O)[C@@H]1CC[C@@H](n2c(-c3ccc4cnccc4c3)nc3ccc(C(=O)NCc4cccc(C(N)=O)c4)cc32)C1 — remaining binding (binding; competition with immobilised ligand; 1 µM): 100%
c1cncc(-c2cccc(Nc3nccc(NC4CCCCC4)n3)c2)c1 — remaining binding (binding; competition with immobilised ligand; 10 µM): 69%
COc1ccnn2ncc(-c3ccnc(N(C)C)n3)c12 — remaining binding (binding; 1 µM): 74%
Cc1c(NC(=O)c2cc(C(N)=O)nc3cc(F)ccc23)c(C(F)(F)F)nn1Cc1ccc(C(C)(C)C)cc1 — remaining binding (cell-free assay; competition with immobilised ligand; 1 µM): 100%
COc1cnc(Nc2cccc(S(N)(=O)=O)c2)nc1N1CCN(c2ccccc2)C(=O)C1 — remaining binding (binding; competition with immobilised ligand; 1 µM): 98%
CCCOc1ccc([C@@H]2[C@@H](C(=O)O)[C@H](c3ccc4c(c3)OCO4)CN2CC(=O)Nc2c(CC)cccc2CC)cc1 — remaining binding (cell-free assay; competition with immobilised ligand; 1 µM): 85%
O=C(c1ccc(Nc2nccc(-c3cc4ccccc4s3)n2)cc1)N1CCC(N2CCCC2)CC1 — remaining binding (binding; competition with immobilised ligand; 1 µM): 100%
CN(c1ccnc(CNc2nc(Nc3ccc4c(c3)CC(=O)N4)ncc2C(F)(F)F)n1)S(C)(=O)=O — remaining binding (cell-free assay; competition with immobilised ligand; 1 µM): 72%
C[C@@H]1CCN(c2nccc(-c3cnn4ncccc34)n2)C1 — remaining binding (binding; 1 µM): 71%
COc1ncc2cc3ccccc3nc2c1C#N — remaining binding (binding; competition with immobilised ligand; 5 µM): 100%
Cc1cnn2ncc(-c3ccnc(N(C)C)n3)c2c1 — remaining binding (binding; 1 µM): 71%
O=C(NCCCN1CCOCC1)c1ccc(Nc2nccc(-c3cc4ccccc4s3)n2)cc1 — remaining binding (binding; competition with immobilised ligand; 1 µM): 100%
CN(CCCC(F)(F)F)c1nccc(-c2cnn3ncccc23)n1 — remaining binding (binding; 1 µM): 100%
N#Cc1ccc(Nc2ccc3[nH]c(=O)[nH]c3c2)c(Cl)c1 — remaining binding (binding; competition with immobilised ligand; 1 µM): 81%
N[C@H]1CCN(c2nccc(-c3cnn4ncccc34)n2)C1 — remaining binding (binding; 1 µM): 87%
NS(=O)(=O)c1cc(NC(=O)Cc2ccccc2)ccc1Oc1cccc(Cl)c1 — remaining binding (cell-free assay; competition with immobilised ligand; 1 µM): 100%
